Assay results taken from ChEMBL document CHEMBL2434879, “Small molecular inhibitors of miR-1 identified from photocycloadducts of acetylenes with 2-methoxy-1,4-naphthalenequinone” (Bioorg Med Chem, 2013).
Activity calls are given as the source filed them. No cut-off for these calls is given here.

Assays:
Type in all cases: cell-based
Nucleic Acid [1] = assay: Inhibition of microRNA miR-214 (unknown origin) transfected in human A549 cells at 10 uM after 48 hrs by luciferase reporter gene assay relative to DMSO-treated control
How it was run: (§1)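 Cells transfected with the matching miRNA luciferase reporter ([…] for miR-150; A549 for miR-25 or miR-214), with β-gal as internal reference. Treated with 10 µM compound in high-glucose DMEM with 2% FBS (DMSO final 1:1000) for 48 h at 37 °C, 5% CO2. Luciferase signal was normalized to the DMSO control. Triplicates, mean ± SE (n = 3).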

Nucleic Acid [2] = assay: Inhibition of microRNA miR-25 (unknown origin) transfected in human A549 cells at 10 uM after 48 hrs by luciferase reporter gene assay relative to DMSO-treated control; how it was run: as §1
Nucleic Acid [3] = assay: Inhibition of microRNA miR-150 (unknown origin) transfected in mouse […] cells at 10 uM after 48 hrs by luciferase reporter gene assay relative to DMSO-treated control; how it was run: as §1
Nucleic Acid [4] = assay: Inhibition of microRNA miR-1 (unknown origin) transfected in mouse C2C12 cells at 10 uM after 48 hrs by luciferase reporter gene assay relative to DMSO-treated control
How it was run: (§2)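 C2C12 co-transfected at 70% confluence with miR-1 luciferase reporter (0.25 µg) plus β-galactosidase plasmid (0.25 µg, transfection control) via lipofectamine 2000. After 6 h the medium was switched to DMEM with 2% horse serum to induce differentiation, and compound was added (DMSO final 1:1000). Cells were incubated 48 h at 37 °C, 5% CO2, then luciferase read and normalized to DMSO. Triplicates, mean ± SE (n = 3).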

Nucleic Acid [5] = assay: Inhibition of microRNA miR-1 (unknown origin) transfected in mouse C2C12 cells at 5 uM after 48 hrs by luciferase reporter gene assay relative to DMSO-treated control; how it was run: as §2
Nucleic Acid [6] = assay: Inhibition of microRNA miR-1 (unknown origin) transfected in mouse C2C12 cells after 48 hrs by luciferase reporter gene assay relative to DMSO-treated control; how it was run: as §2
Nucleic Acid [7] = assay: Reduction in cytoplasmic level of microRNA miR-9 (unknown origin) transfected in human MCF7 cells at 10 uM after 48 hrs by quantitative RT-PCR method relative to DMSO-treated control
How it was run: (§3)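 Total RNA (TRIZOL) taken after 48 h compound or DMSO treatment from differentiated C2C12 (miR-1), HeLa (miR-21), A549 (miR-25, miR-214), MCF-7 (miR-9) and […] (miR-150). 2 µg RNA per RT with miRNA-specific primers (16 °C 30 min, 42 °C 30 min, 85 °C 5 min). TaqMan qPCR: 95 °C 10 min, then 40 cycles of 95 °C 15 s and 60 °C 1 min. Comparative Ct method, normalized to DMSO; triplicates, mean ± SE (n = 3).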

Nucleic Acid [8] = assay: Reduction in cytoplasmic level of microRNA miR-21 (unknown origin) transfected in human HeLa cells at 10 uM after 48 hrs by quantitative RT-PCR method relative to DMSO-treated control; how it was run: as §3
Nucleic Acid [9] = assay: Reduction in cytoplasmic level of microRNA miR-214 (unknown origin) transfected in human A549 cells at 10 uM after 48 hrs by quantitative RT-PCR method relative to DMSO-treated control; how it was run: as §3
Nucleic Acid [10] = assay: Reduction in cytoplasmic level of microRNA miR-25 (unknown origin) transfected in human A549 cells at 10 uM after 48 hrs by quantitative RT-PCR method relative to DMSO-treated control; how it was run: as §3
Nucleic Acid [11] = assay: Reduction in cytoplasmic level of microRNA miR-150 (unknown origin) transfected in mouse […] cells at 10 uM after 48 hrs by quantitative RT-PCR method relative to DMSO-treated control; how it was run: as §3
Nucleic Acid [12] = assay: Reduction in cytoplasmic level of microRNA miR-1 (unknown origin) transfected in mouse C2C12 cells at 10 uM after 48 hrs by quantitative RT-PCR method relative to DMSO-treated control; how it was run: as §3
Nucleic Acid [13] = assay: Inhibition of microRNA miR-9 (unknown origin) transfected in human MCF7 cells at 10 uM after 48 hrs by luciferase reporter gene assay relative to DMSO-treated control
How it was run: (§4)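 Reporter cells for miR-21 (HeLa) or miR-9 (MCF-7) given 10 µM compound for 48 h. Luciferase signal normalized to DMSO control. Triplicates, mean ± SE (n = 3).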

Nucleic Acid [14] = assay: Inhibition of microRNA miR-21 (unknown origin) transfected in human HeLa cells at 10 uM after 48 hrs by luciferase reporter gene assay relative to DMSO-treated control; how it was run: as §4

SMILES	fold change (FC) (Nucleic Acid [1])	fold change (FC) (Nucleic Acid [2])	fold change (FC) (Nucleic Acid [3])	fold change (FC) (Nucleic Acid [4])	inhibition (Nucleic Acid [5])	other results
COC12C(=O)c3ccccc3C(=O)C1C(C1CC1)=C2c1cnc2ccccc2c1 (centres undefined)	0.93	1	0.83	1.36	–	–
COC12C(=O)c3ccccc3C(=O)C1C(c1ccc(O)c3ncccc13)=C2[Si](C)(C)C (centres undefined)	–	–	–	–	Active	–
COC12C(=O)c3ccccc3C(=O)C1C(c1ccc(OC(=O)OC(C)(C)C)c3ncccc13)=C2[Si](C)(C)C (centres undefined)	–	–	–	–	inactive	–
COc1ccc(C2=C(c3ccccc3)C3C(=O)c4ccccc4C(=O)C23OC)c2cccnc12 (centres undefined)	–	–	–	–	Active	–
COC12C(=O)c3ccccc3C(=O)C1C(C1CC1)=C2c1cnccn1 (centres undefined)	0.74	0.83	1.63	0.84	–	–
COC12C(=O)c3ccccc3C(=O)C1C(c1ccccc1)=C2c1ccc(O)c2ncccc12 (centres undefined)	–	–	–	–	Active	–
COC12C(=O)c3ccccc3C(=O)C1C(c1ccccn1)=C2c1ccccc1 (centres undefined)	0.95	0.95	1.16	0.9	–	–
COC12C(=O)c3ccccc3C(=O)C1C(c1cnccn1)=C2c1ccccc1 (centres undefined)	0.93	1.01	1.32	1.12	–	–
COC12C(=O)c3ccccc3C(=O)C1C(C1CC1)=C2c1ccc(O)c2ncccc12 (centres undefined)	–	–	–	–	Active	–
COC12C(=O)c3ccccc3C(=O)C1C(C1CC1)=C2c1ccc(OC(=O)OC(C)(C)C)c2ncccc12 (centres undefined)	–	–	–	–	inactive	–
COC12C(=O)c3ccccc3C(=O)C1C(c1ccccc1)=C2c1ccc(OC(C)=O)c2ncccc12 (centres undefined)	–	–	–	–	inactive	–
COC12C=C(c3ccc(O)c4ncccc34)C1C(=O)c1ccccc1C2=O (centres undefined)	–	–	–	–	inactive	–
COC12C(=O)c3ccccc3C(=O)C1C(C1CC1)=C2c1ccccn1 (centres undefined)	0.82	0.92	1.2	1.55	–	–
COC12C(=O)c3ccccc3C(=O)C1C(C1CC1)=C2c1cncnc1 (centres undefined)	1.28	1.16	1.02	2.06	–	–
COC12C(=O)c3ccccc3C(=O)C1C(C1CC1)=C2c1cncc2ccccc12 (centres undefined)	1.1	1.16	1.75	0.87	–	–
COC12C(=O)c3ccccc3C(=O)C1C(C1CC1)=C2c1ccc(OC(C)=O)c2ncccc12 (centres undefined)	–	–	–	–	inactive	–
COC12C(=O)c3ccccc3C(=O)C1C(c1ccccc1)=C2c1ccc(OC(=O)OC(C)(C)C)c2ncccc12 (centres undefined)	1.01	0.95	1.35	7.11	–	inhibition (Nucleic Acid [6]): Dose-dependent effect; Activity (Nucleic Acid [7]): inactive; Activity (Nucleic Acid [8]): inactive; Activity (Nucleic Acid [9]): inactive; Activity (Nucleic Acid [10]): inactive; Activity (Nucleic Acid [11]): inactive; fold change (FC) (Nucleic Acid [12]): 4; inhibition (Nucleic Acid [13]): inactive; inhibition (Nucleic Acid [14]): inactive
COc1ccc(C2=C(C3CC3)C3C(=O)c4ccccc4C(=O)C23OC)c2cccnc12 (centres undefined)	–	–	–	–	Active	–
COC12C=C(c3ccc(OC(=O)OC(C)(C)C)c4ncccc34)C1C(=O)c1ccccc1C2=O (centres undefined)	–	–	–	–	inactive	–
COC12C(=O)c3ccccc3C(=O)C1C(C1CC1)=C2c1cccnc1 (centres undefined)	0.91	0.97	1.04	0.93	–	–
COc1ccc(C2=CC3(OC)C(=O)c4ccccc4C(=O)C23)c2cccnc12 (centres undefined)	–	–	–	–	inactive	–
COC12C(=O)c3ccccc3C(=O)C1C(c1ccccc1)=C2c1ccccc1 (centres undefined)	0.58	0.63	0.91	0.45	–	–
COC12C(=O)c3ccccc3C(=O)C1C(c1ccc(OC(C)=O)c3ncccc13)=C2[Si](C)(C)C (centres undefined)	–	–	–	–	inactive	–
COC12C=C(c3ccc(OC(C)=O)c4ncccc34)C1C(=O)c1ccccc1C2=O (centres undefined)	–	–	–	–	inactive	–
COc1ccc(C2=C([Si](C)(C)C)C3(OC)C(=O)c4ccccc4C(=O)C23)c2cccnc12 (centres undefined)	–	–	–	–	Active	–
